Screening results (PubChem)
NS3 helicase inh: inhibitors of Hepatitis C virus NS3 helicase; NS3 helicase DNA unwinding, Cy5 molecular beacon fluorescence; inhibition, % at 10.9 µM; 290,000 tested, 0.56% active;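 active means inhibition above the mean of all tested compounds plus 3 SD, set per campaign, cut at about 35% in these data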;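 further: 0% = DMSO wells and 100% = thioflavine S control wells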
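Control set: DMSO versus 110 µM thioflavine S; Material: NS3 helicase fragment of HCV; Measured by: Cy5 fluorescence at 0 and 60 min, beacon hairpin quenching; Read-out basis: percent inhibition from t60/t0 fluorescence ratio; Times: reaction time 60 min, 25 °C; Repeats: single replicate; Compound dosing: single dose, 10.9 µM nominal final, DMSO 0.8% final.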
TAAR1 antag: antagonists of human TAAR1; Q96RJ0; CHO RD-HGA16 TAAR1, Fluo-8 calcium fluorescence, antagonist; inhibition, % at 3 µM; 360,000 tested, 1.5% active;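 active means inhibition above a per-plate cutoff, the mean inhibition of test compounds on that plate plus 3 SD, cut at about 49% in these data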;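 further: 0% = DMSO plus EC80 beta-PEA response and 100% = DMSO alone without agonist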
Target sequence (Q96RJ0 whole entry, looked up): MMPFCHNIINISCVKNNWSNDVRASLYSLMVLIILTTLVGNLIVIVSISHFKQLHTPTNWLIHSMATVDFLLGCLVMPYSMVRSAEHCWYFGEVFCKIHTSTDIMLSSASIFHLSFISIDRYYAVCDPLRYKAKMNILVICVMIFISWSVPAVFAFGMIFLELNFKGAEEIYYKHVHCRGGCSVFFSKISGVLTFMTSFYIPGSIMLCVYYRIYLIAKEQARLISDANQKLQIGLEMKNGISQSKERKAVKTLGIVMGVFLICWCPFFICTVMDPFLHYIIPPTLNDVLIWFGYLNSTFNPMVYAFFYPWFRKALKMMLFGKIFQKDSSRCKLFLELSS
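Assay system: CHO-derived RD-HGA16 cells stably expressing human TAAR1 plus Gα16. Timing: 140 s kinetic read after compound, 140 s after agonist. Technique: kinetic Fluo-8 calcium fluorescence measurement. Measure: % inhibition of agonist calcium response.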
rCAG binder: molecules binding r(CAG) RNA repeats | r(CAG) RNA repeat, TO-PRO-1 dye displacement fluorescence | 370,000 tested, 1.3% active | AID 651821 | inhibition, % at 3 µM;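 active means inhibition above the plate cutoff, the mean of all test compounds on that plate plus 3 SD, cut at about 35% in these data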;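 further: 0% = DMSO alone and 100% = 100 µM mitoxantrone as full dye displacement; higher means more dye released from RNA so lower well fluorescence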
core dimer inh: blocks dimerization of HCV core protein; TR-FRET GST/Flag-core106 dimerization, 1536-well; inhibition, % at 5 µM; 300,000 tested, 0.33% active; AID 1899;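 active means inhibition above the mean of all tested compounds plus 3 SD, set per screening campaign, cut at about 45% in these data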
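assay system = GST-tagged and Flag-tagged HCV core protein residues 1-106 | controls = unlabelled core106 and no-GST-core106 wells | incubation = compound-protein-antibody incubation 4 h at 22.5 °C | probe or stimulus = Eu donor and XL665 acceptor anti-tag antibodies | read-out = % inhibition based on acceptor/donor emission ratio | signal = TR-FRET 671 and 617 nm emission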
TAAR1 agonist: human TAAR1 agonism | Q96RJ0 | CHO RD-HGA16 TAAR1, Fluo-8 calcium fluorescence; vehicle wells 0%, saturating PEA agonist 100% | activation, % at 3 µM | 360,000 tested, 0.99% active;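 active means activation above the mean activation of all test compounds in the run plus 3 SD, cut at about 38% in these data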
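Assay system – CHO-derived RD-HGA16 cells with stable Gα16 and human TAAR1 · Compound dosing – one-point dosing at 3 µM (nominal) · Incubation – 17-24 h seeding, 75 min 37 °C dye, 30 min RT · Measured by – kinetic Fluo-8 calcium fluorescence · Control set – DMSO vehicle as 0%, PEA at EC100 as 100% · Repeats – single well for each compound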
Active calls of the source: *; . = no result given. An excerpt weighted towards active compounds, which were near 3.7% of everything screened.

SMILES	NS3 helicase inh	TAAR1 antag	rCAG binder	core dimer inh	TAAR1 agonist
O=C1COc2ccc(C(=O)COC(=O)c3ccc(F)cc3Cl)cc2N1	.	57.1*	4.6	.	11.6
CC(/C=N/NC(=O)c1cc(-c2ccccc2)nc2ccccc12)=C\c1ccco1	1.4	4.3	10.5	50.5*	-2.5
Nc1[nH]nc2nc(N3CCCC3)nc(-c3ccccc3)c12	-6.5	-0.4	1.1	-1.8	13.7
N#Cc1ccc(NCCCN2CCC(C(O)(c3ccccc3)c3ccccc3)CC2)cc1	.	.	-0.8	.	.
COc1ccc(CNCC#Cc2ccc(C)cc2)c(OC)c1	.	.	0.6	.	.
COc1cc2c(=O)n(Cc3ccco3)c(=O)n(CC(=O)c3cccc(Br)c3)c2cc1OC	0.6	.	.	46.9*	.
COC(=O)c1cc2c(c3c4cc(F)ccc4n(C(=O)c4ccccc4)c13)C(=O)N(C1CCCCC1)C2	.	-0.5	14.9	.	0.3
CCc1nc2ccc(C(=O)Nc3ccc(C(N)=O)cc3)cn2c1N(C)CCC(C)C	.	25.8	1.2	.	43.2*
Cn1c(CC(=O)Nc2ccc(Cl)c(Cl)c2)nnc1SCC(=O)NCc1ccccc1	1.4	8.0	0.8	0.9	37.7*
COc1ccc(C2Nc3ccccc3C(=O)N2Cc2ccco2)cc1COc1ccccc1F (stereo not drawn)	3.8	17.9	12.8	46.2*	1.3
COc1ccccc1NS(=O)(=O)c1cc(N/C(=N/S(=O)(=O)c2ccccc2)c2ccc(F)cc2)ccc1Cl	.	5.1	16.2	.	3.8
C=CCOc1c(Cl)cc(CNc2ccc(C)c(Cl)c2)cc1OC	-10.0	.	.	-15.4	.
Cc1cc(C(=O)CSc2nc(N)cc(N)n2)c(C)n1CCc1ccc(F)cc1	5.4	16.6	11.5	14.5	38.9*
Cc1ccc(NC(=O)c2cc3ccccc3cc2O)cc1	19.9	0.1	27.6	-2.1	7.3
Cc1cc(=O)oc2c3c(cc(OCC(=O)Nc4ccc(CCO)cc4)c12)OC(C)(C)CC3	-18.1	50.9*	-0.7	0.2	0.4
Cc1nc(NC(=O)c2ccco2)sc1-c1csc(Nc2ccc(Cl)cc2Cl)n1	-10.4	34.9	48.4*	1.4	19.4
Cc1ccc(C(=O)CSC2=C(C#N)C(c3ccco3)C3=C(CCCC3=O)N2)cc1 (stereo not drawn)	22.5	9.0	17.2	8.2	5.7
O=C(CN1CCOCC1)Nc1nc(-c2ccc3c(c2)CCN3S(=O)(=O)c2ccccc2)cs1	-28.1	53.4*	10.7	10.5	20.3
COc1cccc(NC(=O)CN(C)C(=O)c2cn(-c3ccccc3)nc2-c2cccs2)c1	.	60.9*	12.4	9.2	10.8
O=C(CCC(=O)Nc1ccccc1)NNC(=O)c1cccs1	2.7	6.1	3.4	0.3	39.5*
O=C(Cn1nnc(-c2ccc(N3CCOCC3)cc2)n1)c1ccccc1	.	.	8.1	.	.
OCc1cccc(-c2cnc3c(Nc4cccc(OC(F)(F)C(F)F)c4)nccn23)c1	.	59.9*	4.8	.	4.7
COC(=O)C[C@@H]1CC[C@@H]2[C@@H](COc3ccc(NC(=O)c4ccc(F)cc4)cc3C(=O)N2C)O1	.	.	2.7	.	.
CN1C(=O)S/C(=C\c2ccccc2OCc2ccc(C(=O)O)cc2)C1=O	11.0	8.1	11.7	18.4	6.3
Cc1ccc(C)c(NC(=O)C2CCCN2S(=O)(=O)c2cccc3cccnc23)c1 (stereo not drawn)	.	.	0.8	.	.
SMILES	NS3 helicase inh	TAAR1 antag	rCAG binder	core dimer inh	TAAR1 agonist
O=C(c1nc2ccc(Cl)cn2c1CN1CCCC1)N1CCc2ccccc2C1	22.6	-17.8	4.8	25.5	47.2*
Cc1ccc(NC(=O)Cn2cccc2)cc1C	2.3	11.6	-0.2	-0.7	7.6
COc1ccc(CNn2c(-c3cccs3)nc3ccccc3c2=O)cc1OC	-2.3	51.3*	-1.3	10.1	13.2
COc1cc(-c2cc(C(=O)N3CCN(c4ccccn4)CC3)c3ccccc3n2)cc(OC)c1OC	-20.2	49.7*	-0.7	6.4	16.0
O=C(COc1ccccc1)Nc1cccc(-c2ccc(N3CCOCC3)nn2)c1	.	49.0*	-5.5	6.4	10.4
O=C(NCCc1ccccc1)c1cc(-c2ccccc2)c(N2CCOCC2)s1	.	16.0	1.6	24.2	-1.0
COc1ccc(S[C@]2(C(=O)N3CCCC3)CC(=O)N(C(=O)CCc3ccccc3)[C@@H]2c2ccc(OC)cc2)cc1	.	.	9.3	.	.
CN(CCOC(=O)CC1C=CCC1)C1CN(Cc2cn(Cc3ccccc3Cl)nn2)S(=O)(=O)C1 (stereo not drawn)	.	.	0.6	.	.
